According to ChEMBL document CHEMBL4364270, “Structure-activity relationship studies on Bax activator SMBA1 for the treatment of ER-positive and triple-negative breast cancer” (Eur J Med Chem, 2019):
Calls of active or inactive are those of the source. The rule behind the calls is not given here.

Assays:
[1] = test system: MDA-MB-231; experiment: Induction of apoptosis in triple-negative human MDA-MB-231 cells assessed as upregulation of PARP1 cleavage incubated for 48 hrs by Western blot analysis; format: functional, cell-based
How it was run: (§1)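 Western blot: cells harvested after treatment, lysates quantified by Bradford (BSA standard), 30 µg protein resolved by SDS-PAGE, transferred to PVDF, blocked in 5% nonfat milk, probed overnight with anti-PARP-1, anti-cleaved PARP-1 or anti-cyclin D1 (1:1,000) and β-actin loading control; ECL visualization.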

[2] = test system: MDA-MB-468; experiment: Antiproliferative activity against triple negative human MDA-MB-468 cells assessed as reduction in cell growth incubated for 72 hrs by MTT assay; format: functional, cell-based; settings: MDA-MB-468, 72 h
How it was run: (§2)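 MTT viability after 72 h exposure at indicated concentrations; cells seeded at 1×10^3 cells/well (T47D, MDA-MB-468, MCF-10A, MCF-7/ADR) in 96-well plates; quadruplicate wells, independently repeated three times; IC50 as mean ± SE of at least three experiments.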

[3] = target: Apoptosis regulator BAX (Homo sapiens) (UniProt Q07812); experiment: Activation of Bax in ER-positive human MCF7 cells assessed as increase in cytosolic cytochrome C level at 5 uM incubated for 48 hrs by Western blot analysis; format: cell-based
How it was run: (§3)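 Western blot of MCF-7 (and MDA-MB-231 for cytosolic fractions) cells exposed to 5 μM over 0-48 h; 30 µg protein per lane on SDS-PAGE, PVDF transfer, 5% milk block, overnight primary antibodies (total Bax, p-Bax, active Bax 6A7, cytochrome C), ECL detection; cytosolic fraction used for cytochrome c and Bax.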

[4] = test system: MDA-MB-231; experiment: Induction of apoptosis in triple negative human MDA-MB-231 cells assessed as appearance of concentrated dense granules at 5 to 10 uM incubated for 24 hrs by Hoechst 33342 staining based fluorescence microscopy; format: functional, cell-based
How it was run: (§4)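 Cells on coverslips (2.5×10^5/well) treated with DMSO or 5 and 10 μM for 24 h, washed in binding buffer, stained 15 min with FITC-annexin V, ethidium homodimer III and Hoechst 33342, mounted and imaged by fluorescence microscopy (DAPI filter) from center and peripheral regions.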

[5] = test system: MDA-MB-231; experiment: Induction of apoptosis in triple-negative human MDA-MB-231 cells assessed as decrease in cytosolic Bax level at 5 uM incubated for 48 hrs by Western blot analysis; format: functional, cell-based; how it was run: as §3
[6] = test system: MDA-MB-231; experiment: Inhibition of colony formation in triple negative human MDA-MB-231 cells at 1 uM supplemented with fresh medium containing compound every 72 hrs for 2 weeks by crystal violet staining based assay; format: functional, cell-based
How it was run: (§5)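 Clonogenic assay: 800 cells per well seeded, treated after 24 h with 1 μM or DMSO vehicle, medium with compound renewed every 72 h for 2 weeks; PBS wash, 0.01% crystal violet 10 min, whole-well density digitally quantified; triplicate, one-way ANOVA, SD error bars.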

[7] = test system: MCF7; experiment: Induction of apoptosis in ER-positive human MCF7 cells assessed as appearance of concentrated dense granules at 5 to 10 uM incubated for 24 hrs by Hoechst 33342 staining based fluorescence microscopy; format: functional, cell-based; how it was run: as §4
[8] = test system: MCF7; experiment: Induction of apoptosis in ER-positive human MCF7 cells assessed as decrease in cytosolic Bax level at 5 uM incubated for 48 hrs by Western blot analysis; format: functional, cell-based; how it was run: as §3
[9] = target: Apoptosis regulator BAX (Homo sapiens) (UniProt Q07812); experiment: Activation of Bax in ER-positive human MCF7 cells assessed as reduction in Bax phosphorylation at Ser184 at 5 uM incubated upto 48 hrs by Western blotting analysis; format: cell-based; settings: TDE = time-dependent effect; how it was run: as §3
[10] = test system: MDA-MB-231; experiment: Antiproliferative activity against triple negative human MDA-MB-231 cells assessed as reduction in cell growth at 1 uM incubated for 48 hrs by MTT assay relative to control; format: functional; settings: MDA-MB-231, 48 h
How it was run: (§6)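 MTT viability: MCF-7 and MDA-MB-231 seeded 1×10^4 cells/well, exposed to DMSO or 0.01-100 μM for 48 h; MTT (5 mg/mL in PBS) added 4 h, formazan dissolved in DMSO, OD 550 nm; quadruplicate wells; IC50 fitted for compounds giving >50% inhibition at 10 µM; at least three independent experiments.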

[11] = test system: MCF7; experiment: Potency index, ratio of SMBA1 IC50 to compound IC50 for antiproliferative activity against ER-positive human MCF7 cells assessed as reduction in cell growth incubated for 48 hrs by MTT assay; format: functional
[12] = test system: MDA-MB-231; experiment: Antiproliferative activity against triple negative human MDA-MB-231 cells assessed as reduction in cell growth at 10 uM incubated for 48 hrs by MTT assay relative to control; format: functional; settings: MDA-MB-231, 48 h; how it was run: as §6
[13] = target: Apoptosis regulator BAX (Homo sapiens) (UniProt Q07812); experiment: Activation of Bax in triple-negative human MDA-MB-231 cells assessed as increase in cytosolic cytochrome C level at 5 uM incubated for 48 hrs by Western blot analysis; format: cell-based; how it was run: as §3
[14] = test system: MCF7; experiment: Antiproliferative activity against ER-positive human MCF7 cells assessed as reduction in cell viability at 10 uM incubated for 48 hrs by MTT assay relative to control; format: functional; settings: MCF7, 48 h; how it was run: as §6
[15] = test system: MCF7; experiment: Induction of apoptosis in ER-positive human MCF7 cells assessed as upregulation of caspase3 cleavage incubated for 48 hrs by Western blot analysis; format: functional, cell-based
[16] = test system: MDA-MB-231; experiment: Antiproliferative activity against triple negative human MDA-MB-231 cells assessed as reduction in cell growth incubated for 48 hrs by MTT assay; format: functional, cell-based; settings: MDA-MB-231, 48 h; how it was run: as §6
[17] = target: Apoptosis regulator BAX (Homo sapiens) (UniProt Q07812); experiment: Activation of Bax in ER-positive human MCF7 cells assessed as increase in active Bax 6A7 isoform protein level at 5 uM incubated upto 48 hrs by Western blot analysis; format: cell-based; how it was run: as §3
[18] = Toxicity in mouse xenografted with triple-negative human MDA-MB-231 cells assessed as slight reduction in body weight at 2.5 mg/kg, ip administered once daily for 7 days; format: organism-based; settings: in vivo, 168 h
How it was run: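 Female nude mice (6 weeks) given 2.5×10^6 MDA-MB-231 cells in PBS into third mammary fat pad, randomized into four groups; at 200 mm³ tumor volume dosed i.p. daily for 7 days in 50% DMSO/50% PEG vehicle; tumor volume (0.5×L×W²) and body weight measured daily; one-way ANOVA.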

[19] = test system: MCF7; experiment: Induction of apoptosis in ER-positive human MCF7 cells assessed as upregulation of PARP1 cleavage incubated for 48 hrs by Western blot analysis; format: functional, cell-based; how it was run: as §1
[20] = test system: MDA-MB-231; experiment: Induction of apoptosis in triple-negative human MDA-MB-231 cells assessed as downregulation of cyclin D1 level incubated for 48 hrs by Western blot analysis; format: functional, cell-based; how it was run: as §1
[21] = test system: T47D; experiment: Antiproliferative activity against ER-positive human T47D cells assessed as reduction in cell growth at 1 uM incubated for 72 hrs by MTT assay relative to control; format: functional; how it was run: as §2
[22] = test system: MCF7; experiment: Induction of apoptosis in ER-positive human MCF7 cells assessed as increase in total Bax protein level at 5 uM incubated upto 48 hrs by Western blot analysis; format: functional, cell-based; how it was run: as §3
[23] = test system: MCF7; experiment: Induction of apoptosis in ER-positive human MCF7 cells assessed as downregulation of cyclin D1 level incubated for 48 hrs by Western blot analysis; format: functional, cell-based; how it was run: as §1
[24] = test system: MCF7; experiment: Antiproliferative activity against adriamycin-resistant human MCF7 cells assessed as reduction in cell growth incubated for 72 hrs by MTT assay; format: functional, cell-based; how it was run: as §2
[25] = test system: MCF7; experiment: Inhibition of colony formation in ER-positive human MCF7 cells at 1 uM supplemented with fresh medium containing compound every 72 hrs for 2 weeks by crystal violet staining based assay; format: functional, cell-based; how it was run: as §5
[26] = test system: MCF-10A; experiment: Antiproliferative activity against human MCF10A cells assessed as reduction in cell growth incubated for 72 hrs by MTT assay; format: functional, cell-based; how it was run: as §2

Sequence of Apoptosis regulator BAX (Homo sapiens) (Q07812 whole entry, canonical isoform): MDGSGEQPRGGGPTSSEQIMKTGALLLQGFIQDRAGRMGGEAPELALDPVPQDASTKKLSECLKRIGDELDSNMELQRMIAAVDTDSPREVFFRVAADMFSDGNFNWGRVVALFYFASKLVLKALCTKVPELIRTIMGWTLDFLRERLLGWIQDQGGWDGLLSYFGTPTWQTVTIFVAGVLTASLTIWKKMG

IC50 [2]: 1610 nM | Activity [3]: Active | inhibition [9]: Tde | Activity [13]: Active | IC50 [16]: 70 nM | Activity [17]: Active
SMILES: NCCOc1ncccc1C=C1c2ccccc2-c2ccc([N+](=O)[O-])cc21
Activity [1]: Dose-dependent effect | Activity [4]: Active | Activity [5]: Active | inhibition [6]: Active | Activity [7]: Active | Activity [8]: Active | inhibition at 1 µM [10]: > 50% | Ratio IC50 [11]: 80 - 130 | inhibition at 10 µM [12]: > 50% | inhibition at 10 µM [14]: > 50% | Activity [15]: Dose-dependent effect | Activity [18]: Toxic | Activity [19]: Dose-dependent effect | Activity [20]: Dose-dependent effect | inhibition at 1 µM [21]: > 50% | Activity [22]: Active | Activity [23]: Dose-dependent effect | inhibition [24]: Dose-dependent effect | inhibition [25]: Active | IC50 [26]: 110 nM
